Assay results of several laboratories.
Target: Epithelial discoidin domain-containing receptor 1 (DDR1, Homo sapiens, UniProt Q08345)

`CN(C)c1ncc(F)c(-c2cnn3ncccc23)n1` has a remaining binding of 89% (binding; 1 µM).
With `c1cncc(-c2cccc(Nc3nccc(NC4CCCCC4)n3)c2)c1` the remaining binding was 27% (binding; competition with immobilised ligand; 10 µM).
With `CS(=O)(=O)N1CCCC(NC(=O)[C@H](CCC2CCCCC2)NC(=O)c2ccc(CNc3ncnc4c3nnn4-c3ccccc3)cc2)C1` (some centres unmarked) the remaining binding was 89% (cell-free assay; competition with immobilised ligand; 0.1 µM).
For `O=C(NCCCN1CCOCC1)c1ccc(Nc2ncc(Cl)c(-c3ccc(Cl)s3)n2)cc1`, the remaining binding was 84% (binding; competition with immobilised ligand; 1 µM).
For `CCCOc1ccc([C@H]2[C@H](C(=O)O)[C@@H](c3ccc4c(c3)OCO4)CN2CC(=O)Nc2c(CC)cccc2CC)cc1`, the remaining binding was 100% (cell-free assay; competition with immobilised ligand; 1 µM).
`O=C(c1ccc(Nc2nccc(-c3cc4ccccc4s3)n2)cc1)N1CCC(N2CCCC2)CC1` has a remaining binding of 2.1% (binding; competition with immobilised ligand; 1 µM).
`CNC(=O)Nc1ccc2c(c1)CC[C@@]21OC(=O)N(CC(=O)N(Cc2ccc(F)cc2)[C@@H](C)C(F)(F)F)C1=O` gave a remaining binding of 100% (cell-free assay; competition with immobilised ligand; 1 µM).
With `O=C(NCCCN1CCOCC1)c1ccc(Nc2nccc(-c3cc4ccccc4s3)n2)cc1` the remaining binding was 20% (binding; competition with immobilised ligand; 1 µM).
`O=c1nc(-c2ccccn2)sc2ccccc12` gave a remaining binding of 85% (cell-free assay; competition with immobilised ligand; 1 µM).
The remaining binding of `COc1ncc2cc3ccccc3nc2c1C#N` is reported as 85% (cell-free assay; competition with immobilised ligand; 5 µM).
The remaining binding of `c1cnn2ncc(-c3ccnc(N4CCC45COC5)n3)c2c1` is reported as 82% (binding; 1 µM).
`CC(C)(O)c1cncc(-c2nc3ccc(F)cc3n2C2CC2)c1` gave a remaining binding of 100% (cell-free assay; competition with immobilised ligand; 1 µM).
The remaining binding of `N[C@@H]1CCN(c2nccc(-c3cnn4ncccc34)n2)C1` is reported as 100% (binding; 1 µM).
`C=CC(=O)N1CCC(C(=O)NCC(=O)N2CCN(c3nc(-c4cnc(N)nc4C(F)F)nc(N4CCOCC4)n3)CC2)CC1` gave a remaining binding of 100% (binding; competition with immobilised ligand; 1 µM).
With `CN(c1nccc(-c2cnn3ncccc23)n1)C1CC1` the remaining binding was 80% (binding; 1 µM).
For `Cc1cc(NC(=O)c2cccc(S(F)(F)(F)(F)F)c2)cc(-n2ccn3nc(-c4cccnc4)cc23)c1`, the remaining binding was 0% (cell-free assay; competition with immobilised ligand; 1 µM).
With `C[C@@H]1CCN(c2nccc(-c3cnn4ncccc34)n2)C1` the remaining binding was 100% (binding; 1 µM).
The remaining binding of `COc1cnc(Nc2cccc(S(N)(=O)=O)c2)nc1N1CCN(c2ccccc2)C(=O)C1` is reported as 100% (binding; competition with immobilised ligand; 1 µM).
The remaining binding of `F[C@@H]1CCN(c2nccc(-c3cnn4ncccc34)n2)C1` is reported as 83% (binding; 1 µM).
`O=C(NCC1CCOCC1)c1n[nH]cc1NC(=O)c1c(F)cccc1F` gave a remaining binding of 100% (binding; competition with immobilised ligand; 1 µM).
